ZTA counter: ZTA (EBV) inhibition in EBNA-1 counter-screen; ZTA-DNA binding, fluorescence polarization; AID 2234; inhibition, % at 11 µM; P03206; 320,000 compounds, 0.15% hits; in the data active = inhibition above about 33%
Target sequence (P03206 whole entry, looked up): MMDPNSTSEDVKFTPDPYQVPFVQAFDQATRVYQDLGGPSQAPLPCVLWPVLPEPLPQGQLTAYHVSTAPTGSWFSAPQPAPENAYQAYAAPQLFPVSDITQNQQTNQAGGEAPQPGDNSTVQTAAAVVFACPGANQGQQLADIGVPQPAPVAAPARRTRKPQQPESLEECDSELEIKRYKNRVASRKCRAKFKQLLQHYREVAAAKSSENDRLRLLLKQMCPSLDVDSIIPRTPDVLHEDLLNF
FGF22 binding: binders of recombinant human FGF22 by thermal shift | Q9HCT0 | AID 651658 | SYPRO orange fluorescence; percent of sucrose octasulfate shift, DMSO zero | 340,000 compounds, 1.5% hits | activity (Tm shift, normalised), % at 9.99 µM;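 active = mean Tm shift, scaled 0 neutral to 100 positive control, at about 1.3% or above, every replicate too, limit read from the data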
Target sequence (Q9HCT0 whole entry, looked up): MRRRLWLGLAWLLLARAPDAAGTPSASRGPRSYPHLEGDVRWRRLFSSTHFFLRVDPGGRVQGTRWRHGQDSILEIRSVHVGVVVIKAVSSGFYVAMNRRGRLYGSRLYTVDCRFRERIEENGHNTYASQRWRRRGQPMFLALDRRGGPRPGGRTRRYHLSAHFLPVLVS
HCV NS3 hel inh: inhibitors of Hepatitis C virus NS3 helicase. NS3 helicase DNA unwinding, Cy5 molecular beacon fluorescence. 290,000 compounds, 0.56% hits. AID 1800. inhibition, % at 10.9 µM;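 active = inhibition above the mean of all tested compounds plus 3 SD, set per campaign, cut at about 35% in these data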;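 note: 0% = DMSO wells and 100% = thioflavine S control wells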
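Assay system – hepatitis C virus NS3 helicase domain fragment enzyme · Buffer or medium – MOPS pH 6.5, MgCl2, DTT, Tween20, BSA · Reagent – Cy5/quencher beacon DNA duplex and ATP to start · Compound – single 10.9 µM dose · Timing – 1 h at 25 °C · Technique – Cy5 beacon fluorescence read at start and 1 h · Measure – % inhibition of unwinding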
GRIN3A LBD mod: modulators (binders) of human NR3A ligand-binding domain | NR3A LBD differential scanning fluorimetry, Tm shift; 0% = protein alone, 100% = glycine-bound protein | 340,000 compounds, 2.5% hits | Tm shift relative to glycine control, % at 25 µM;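 active = melting temperature shift of at least 10% of the positive control shift, at one fixed dose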
FID counter: counter-screen for HCV NS3 helicase inhibitors: DNA intercalator displacement; DNA fluorescent intercalator displacement, fluorescence; inhibition, % at 7.9 µM; 290,000 compounds, 0.17% hits; AID 1845; in the data active = inhibition above about 37%;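 note: 0% = vehicle and 100% = reference compound; higher means more ethidium bromide displaced from hairpin DNA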
EBNA-1 inhibitor: blocks EBNA-1 binding to DNA; EBNA-1 DNA binding, fluorescence polarization; inhibition, % at 14.8 µM; 300,000 compounds, 0.34% hits; in the data active = inhibition above about 28%
Active calls of the source: *; / = no result given. The list is not random: actives were taken first. Their share in the collection is about 3.6%.

SMILES	ZTA counter	FGF22 binding	HCV NS3 hel inh	GRIN3A LBD mod	FID counter	EBNA-1 inhibitor
CC(C)SCC(=O)Nc1ncc2c(n1)-c1ccccc1CC2	-24	44*	5	-2	-8	-1
O=C(Nc1ccc(Cl)c(Cl)c1)N[C@H]1CC[C@H](CCn2cc(C3CCCCC3)nn2)O[C@@H]1CO	/	0	/	/	/	/
O=C(C[C@@H]1CC[C@H]2[C@@H](COC[C@@H](O)CN2Cc2ccncc2)O1)NCc1ccccc1Cl	/	0	/	/	/	/
C[C@H]1CN([C@@H](C)CO)C(=O)c2cc(C#CCC3CCCC3)cnc2O[C@@H]1CN(C)S(=O)(=O)c1cccs1	/	0	/	/	/	/
C[C@@H]1CCCCO[C@H](CN(C)C(=O)C2CCCCC2)[C@H](C)CN([C@@H](C)CO)C(=O)c2cc(NS(C)(=O)=O)ccc2O1	/	0	/	/	/	/
O=C(C[C@@H]1CC[C@@H]2[C@H](COC[C@H](O)CN2C(=O)c2cccnc2)O1)NCc1ccc(Cl)cc1	/	-1	/	/	/	/
CCOC(=O)c1nn(-c2ccc(Cl)cc2)c2nnc(Cc3ccc(C)cc3)c(=O)n12	-12	/	8	13*	-9	-6
C[C@@H]1CN([C@@H](C)CO)C(=O)c2cc(NS(=O)(=O)c3ccc(Cl)cc3)ccc2O[C@H]1CN(C)C(=O)Nc1ccc(F)cc1	/	0	/	/	/	/
COc1cccc(C(=O)Nc2nnc(SCC(=O)Nc3ccc(NC(C)=O)cc3)s2)c1	-2	0	-12	37*	-14	6
COc1cccc(NC(=O)COC(=O)c2ccccc2SCC(=O)N2CCCC2)c1	10	/	/	1	/	5
O=C(N/N=C/c1ccc(O)cc1)c1cc(-c2ccccc2)nc2ccccc12	5	0	-19	13*	-17	-13
CCCCCCCC[n+]1cccc(C(=O)N(CC)CC)c1	-12	43*	7	-3	2	-1
Cc1ccc(C(=O)N/N=C/c2cc(C)n(-c3ccc(Br)cc3)c2C)cc1[N+](=O)[O-]	2	/	-13	14*	-10	5
COc1ccc(-c2cc(N3C(=O)Nc4ccccc4N3O)n[nH]2)cc1	1	/	-43	3	-1	5
Cc1cccc(Nc2nc(-c3ccc(O)cc3O)cs2)n1	-16	0	-4	40*	5	-10
COCC#Cc1ccc(CC[C@H]2O[C@H]3CC[C@H](CO)O[C@H]3C[C@H]2NC(=O)Nc2c(C)noc2C)cc1	/	0	/	/	/	/
CCc1ccc2oc(=O)cc(CN3CCOCC3)c2c1	-11	/	-3	10*	-9	-15
COc1ccc(NS(=O)(=O)c2cc(Br)cc3c2N(C(C)=O)CC3)cc1	-3	0	5	35*	-10	2
Cc1ccc(S(=O)(=O)Nc2ccc3c(c2)C(=O)N([C@@H](C)CO)C[C@@H](C)[C@@H](CN(C)C(=O)NC(C)C)OCCCC[C@@H](C)O3)cc1	/	1	/	/	/	/
COc1ccc(S(=O)(=O)Nc2ccc3c(c2)C(=O)N([C@@H](C)CO)C[C@@H](C)[C@@H](CN(C)CC2CCCCC2)OCCCC[C@H](C)O3)cc1	/	0	/	/	/	/
Cn1cnc(CCNC(=O)C[C@@H]2CC[C@H]3[C@@H](COC[C@@H](O)CN3C(=O)Nc3ccccc3)O2)c1	/	0	/	/	/	/
O=C(/C=C/c1cccc2ccccc12)c1ccncc1	13	/	-3	0	-4	10
Cc1ccc2c(c1)nnn2C1CCN(S(=O)(=O)c2ccc(C(=O)N(C)C)cc2)CC1	7	/	-6	0	-30	3
Cc1c(C(=O)Nc2ccccc2)sc2nc(-c3ccccc3)cn12	-7	/	-12	26*	-14	4
O=C(Nc1ccccc1)c1ccc(S(=O)(=O)Nc2cccc(O)c2)cc1	5	0	-14	3	-1	6
SMILES	ZTA counter	FGF22 binding	HCV NS3 hel inh	GRIN3A LBD mod	FID counter	EBNA-1 inhibitor
Cc1ccc2[nH]c(CN3CCC(CO)(CC4CCCCO4)CC3)c(C)c2c1 (stereo unspecified)	-9	43*	-19	-2	16	-2
CO[C@@H]1CN(C)C(=O)c2ccc(NC(C)=O)cc2OC[C@H](C)N(C(=O)c2ccc(F)cc2)C[C@@H]1C	/	0	/	/	/	/
C#CCN1CCc2onc(-c3ccccc3OC)c2C1=O	/	43*	/	/	/	/
Cn1c(Nc2ccccc2)nc2ccccc21	-18	0	-14	12*	4	-6
Cc1cc(NC(=O)c2sc(Nc3cccc(C(F)(F)F)c3)nc2N)no1	0	/	2	20*	-3	7
C[C@@H]1CN([C@@H](C)CO)C(=O)c2cc(NC(=O)NC3CCCCC3)ccc2O[C@H]1CN(C)S(C)(=O)=O	/	0	/	/	/	/
CC(=O)N(C)C[C@H]1Oc2cc(-c3ccccc3C)ccc2S(=O)(=O)N([C@@H](C)CO)C[C@@H]1C	/	0	/	/	/	/
O=C(CCCN=C1NS(=O)(=O)c2ccccc21)OCC(=O)c1ccccc1	-5	0	/	-3	/	-6
COc1cc(C(=O)NNC(=O)/C=C/c2ccccc2)cc(OC)c1OC	/	0	/	1	/	/
CCc1ccc2c(c1)/C(=N/N(C)C(=S)NC)C(=O)N2	5	/	8	13*	0	-1
O=C(CSCC(=O)Nc1ccccc1)N/N=C/c1c(O)ccc2ccccc12	-2	/	13	9	-15	1
O=C(CNS(=O)(=O)c1ccccc1F)OCC(=O)c1c[nH]c2ccccc12	5	0	/	7	/	/
COc1ccc(C(=O)Nc2cccc(C)c2)cc1	13	/	0	17*	-1	14
COc1ccc(/C=C2/CCc3ccccc3C2=O)cc1OC	14	/	-6	10*	-23	0
CCCCS(=O)(=O)Nc1ccc2ncn(C)c(=O)c2c1	7	/	-1	11*	-1	13
Cc1ccc2[nH]c3c(c2c1)CCc1cn[nH]c1-3	-5	/	-5	28*	18	0
CC(C)OC(=O)NCCOC(=O)Nc1cccc(Cl)c1	-9	/	-2	1	-6	-10
O=C1OCC2=C1C(c1ccc(F)cc1)c1cc3c(cc1N2)OCO3 (stereo unspecified)	/	43*	6	-2	-3	/
Cc1ccc(C2=NN(S(=O)(=O)c3ccccc3)C(c3ccccc3O)C2)cc1 (stereo unspecified)	/	44*	10	9	-19	/
CCCCn1c(O)c(/C=C2\C=Nc3ccccc32)c(=O)[nH]c1=O	-7	0	-6	-5	4	-1
S=C(NCc1ccc(Cl)cc1)Nc1ccccc1	7	0	0	-6	-7	8
O=C(CSc1nc(C(F)(F)F)cc(=O)[nH]1)N1CCC(Cc2ccccc2)CC1	8	0	/	13*	/	2
C[C@@H]1CN([C@H](C)CO)C(=O)Cc2cc(NC(=O)C3CC3)ccc2O[C@@H]1CN(C)C(=O)Nc1ccccc1	/	0	/	/	/	/
COc1cc(OC)cc(C(=O)Nc2ccc(S(=O)(=O)Nc3cc(C)nc(C)n3)cc2)c1	12	/	-4	/	-7	6

Screening results: PubChem, several laboratories
